A selection: hits, their analogues and other compounds. The true share with any hit is near 3.8%.
Lipid droplet = inhibitors of hepatocyte lipid droplet formation, primary screen, imaging, high-throughput imaging, BODIPY stain; AML12 mouse hepatocytes, oleate lipid droplets; inhibition, % at 6.5 µM; 240,000 tested, 0.4% active;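 active means lipid droplet intensity inhibited by at least 50%, with more than 500 cells counted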
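Test system: AML12 hepatocytes (mouse); reagent: oleate loading, 100 µM; dosing: one dose, 6.5 µM compound; incubation: overnight exposure; signal: fluorescence imaging, 20x objective, two fields per well; read-out basis: % inhibition of corrected integrated BODIPY droplet signal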
HSP90 refold inh = HSP90 inhibitors, primary screen, cell lysate, luminescence. Rabbit reticulocyte lysate, luciferase refolding luminescence, 3 h. inhibition, % at 5.6 µM. Heat shock protein HSP 90 (rabbit reticulocyte lysate; luciferase refolding). 290,000 tested, 0.91% active;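 active means inhibition above the screen-wide mean plus 3 SD, computed separately per campaign, cut at about 16% in these data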;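 further: 0% = DMSO wells and 100% = 60 µM geldanamycin wells; inhibitors lower the luminescence because luciferase stays unfolded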
HSF1 inh = HSF1 inhibitors in luciferase reporter cells, primary screen, cell-based, NIH3T3, luminescence; NIH3T3-HGL HSE-luciferase, MG132-induced, luminescence 8 h; active compounds read low; activity change, negative = inhibition, % at 7.5 µM (by protocol); 300,000 tested, 0.77% active; AID 2098, 2009;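 active means more than half of replicate wells show activity change below -50%, luminescence cut by over half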;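 further: luciferase reports HSF-1 transcriptional activity via heat shock element; 0% = median of DMSO wells and -100% = zero luminescence signal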
HCV NS3 hel inh = inhibitors of HCV NS3 helicase, primary screen, biochemical, Cy5 molecular beacon fluorescence | inhibition, % at 10.9 µM | NS3 helicase DNA unwinding | 290,000 tested, 0.56% active;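 active means inhibition above the mean of all tested compounds plus 3 SD, set per campaign, cut at about 35% in these data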;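 further: 0% = DMSO wells and 100% = thioflavine S control wells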
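Control set: DMSO versus 110 µM thioflavine S; Material: NS3 helicase fragment of HCV; Measured by: Cy5 fluorescence at 0 and 60 min, beacon hairpin quenching; Read-out basis: percent inhibition from t60/t0 fluorescence ratio; Times: reaction time 60 min, 25 °C; Repeats: single replicate; Compound dosing: single dose, 10.9 µM nominal final, DMSO 0.8% final.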
HSF-1 act = HSF-1 activators, primary screen, NIH3T3-HGL cells, MG132 stress, luminescence, single point; 300,000 tested, 1.7% active; NIH3T3-HGL HSF-1 luciferase reporter, 8 h; 100% = twice DMSO control signal; activation, % at 9 µM; AID 504408, 2011;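 active means mean replicate activation of at least 50% with a set share of replicates each reaching 50%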;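 further: 0% = median of the neutral control wells and 100% = twice that signal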
HSP90 confirm = HSP90 inhibitors, confirmation, cell lysate, luminescence; shares compounds with HSP90 refold inh; rabbit reticulocyte lysate, luciferase refolding luminescence, 3 h; inhibition, % at 5.9 µM; 2,300 tested, 64% active; AID 1846, 2009; in the data active means inhibition above about 18%;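 further: 0% = vehicle wells and 100% = reference inhibitor wells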
luciferase ctr = firefly luciferase inhibitors, HSP90 counter-screen, confirmation, artefact control for HSP90 inhibitor project, biochemical, luminescence, triplicate; 2,300 tested, 48% active; shares compounds with HSP90 refold inh; inhibition, % at 5.9 µM; AID 1847, 2009; purified native firefly luciferase;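 active means inhibition above the mean inhibition of all tested sample wells plus 3 SD, cut at about 10% in these data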;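 further: 0% = DMSO with luciferase and 100% = wells lacking luciferase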
Target sequence (P08659 whole entry, looked up): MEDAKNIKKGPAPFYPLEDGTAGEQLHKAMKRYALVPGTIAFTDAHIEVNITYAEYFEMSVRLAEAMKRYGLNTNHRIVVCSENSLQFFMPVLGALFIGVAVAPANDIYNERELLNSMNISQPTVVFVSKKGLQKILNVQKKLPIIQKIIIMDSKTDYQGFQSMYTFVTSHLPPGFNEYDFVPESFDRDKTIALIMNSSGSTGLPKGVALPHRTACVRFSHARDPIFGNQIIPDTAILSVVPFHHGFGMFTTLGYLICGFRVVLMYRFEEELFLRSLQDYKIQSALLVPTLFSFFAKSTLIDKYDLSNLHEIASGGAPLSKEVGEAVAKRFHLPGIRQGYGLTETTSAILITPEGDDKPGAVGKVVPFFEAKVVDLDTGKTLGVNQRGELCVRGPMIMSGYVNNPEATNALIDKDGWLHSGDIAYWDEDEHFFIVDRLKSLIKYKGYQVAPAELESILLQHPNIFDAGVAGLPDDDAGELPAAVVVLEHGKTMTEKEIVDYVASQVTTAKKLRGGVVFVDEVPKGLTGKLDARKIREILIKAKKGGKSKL
* = called active by the depositor; u = inconclusive; x = not tested or not shown.

SMILES | Lipid droplet | HSP90 refold inh | HSF1 inh | HCV NS3 hel inh | HSF-1 act | HSP90 confirm | luciferase ctr
CC(C)c1cccc(C(C)C)c1NC(=O)CN1CCCC1 | -9 | -3 | -4 | 6 | -14 | x | x
C/C(=N\Nc1ccc(Cl)c(C(=O)O)c1)c1ccc[nH]1 | 6 | 35* | -4 | 7 | -8 | 22* | -5
Cc1ccccc1OCC(=O)Nc1ccc(N2CCN(C)CC2)c(Cl)c1 | -24 | 9 | 20 | -37 | 42 | x | x
Cc1ccccc1OCC(=O)Nc1cccc(C(=O)O)c1 | 0 | 97* | x | 4 | x | 91* | 86*
CCn1c(SCC(=O)NC2=NCCS2)nnc1C(C)NC(=O)c1ccccc1Br (centres undefined) | -2 | 1 | 2 | -7 | 2 | x | x
Cc1cnc(NC(=O)c2ccc(OCC3CCCO3)cc2)s1 (centres undefined) | -5 | 47* | -4 | 13 | 23 | 60* | 51*
COc1ccc(NC(=O)C2=CC(c3cccs3)=NS(=O)(=O)N2C)cc1 | -6 | -2 | -18 | -3 | -21 | x | x
c1ccc(Nc2ncnc3sccc23)cc1 | 22 | -4 | 0 | -3 | -6 | x | x
O=C(NCCN1CCOCC1)C1CC(=O)N(c2ccc(F)cc2)C1 (centres undefined) | 4 | 0 | -7 | 0 | 13 | x | x
Cc1ccccc1Nc1nnc(SCC2CCCCO2)s1 (centres undefined) | 0 | 6 | 27 | -4 | u | x | x
COc1ccc2c(=O)c(Oc3ccc(C(=O)O)cc3)c(C(F)(F)F)oc2c1 | -14 | 72* | -9 | 12 | -6 | 7 | -7
CC1CCCN(C(=O)CSc2nnc(-c3c[nH]c4ccccc34)o2)C1 (centres undefined) | x | 38* | 13 | -11 | 25 | -5 | -17
Clc1ccc(CN2C3=NCCCN3c3ccccc32)c(Cl)c1 | -37 | -1 | -9 | -11 | 13 | x | x
Cc1ccc(-c2nc(-c3ccccc3)no2)c(Cl)c1 | x | 54* | -72* | -2 | -77 | 90* | 86*
Nc1nnc(SCC(=O)c2ccccc2)s1 | x | 2 | -7 | -4 | 4 | x | x
O=C(COc1ccc2ccccc2c1)Nc1nccs1 | -26 | 23* | 31 | -10 | u | 54* | 49*
CC(C)Oc1ccc(/C(O)=C2/C(=O)C(=O)N(Cc3cccnc3)C2c2ccco2)cc1 (centres undefined) | x | 20* | -34 | 10 | -47 | 3 | 15*
COC(=O)c1ccc(CN2CCN(C(C)C)C(CCO)C2)cc1 (centres undefined) | 6 | -1 | -4 | 3 | 6 | x | x
O=C(Nc1ccccc1)Nc1nnc(-c2ccccc2)o1 | x | 1 | -7 | -5 | -13 | x | x
CCCSc1nc(SCC(=O)NCc2ccccc2)c2c3c(sc2n1)COC(C)(CC)C3 (centres undefined) | x | 28* | -8 | -1 | -13 | 5 | -3
CCC(=O)c1ccc(OCc2ccc(C(=O)OC)cc2)cc1 | 17 | 30* | 1 | -10 | -11 | 62* | -3
O=C(O)c1ccccc1S(=O)(=O)CC(=O)N1CCCCC1 | -20 | 1 | 2 | -2 | 5 | x | x
C/C(=N/Nc1ccc(C(=O)O)cc1)c1ccc(O)c(O)c1O | 0 | 29* | -12 | 4 | -11 | 54* | 45*
Cc1cccc(OCCOCCSc2ncccn2)c1 | 10 | 2 | -5 | 0 | -23 | x | x
Clc1nc2c(-c3ccccc3)nnn2c2ccccc12 | 1 | 4 | 58 | 12 | u | x | x
SMILES | Lipid droplet | HSP90 refold inh | HSF1 inh | HCV NS3 hel inh | HSF-1 act | HSP90 confirm | luciferase ctr
CC(C)(C)c1ccc(Cn2c(=O)cnc3ccccc32)cc1 | -2 | 22* | -70* | -5 | -69 | 53* | 34*
COc1ccc(/C=N/NC(=O)c2nn(-c3ccccc3)c(=O)c3c(N)scc23)cc1 | x | 20* | 6 | 12 | 12 | 8 | -11
COc1ccc(-c2cn3cc(C(=O)NN)ccc3n2)cc1 | 6 | 43* | 20 | -2 | 12 | 24* | -12
O=C(NNC(=O)c1ccccc1[N+](=O)[O-])c1ccccc1[N+](=O)[O-] | 2 | 0 | x | -2 | x | x | x
CCN1CCN(C(c2ccccn2)c2c(NC(=O)c3ccccc3)sc(C)c2C)CC1 (centres undefined) | x | 33* | 4 | 8 | -5 | -3 | -10
COCCCNC(=O)CSc1c2c(nc3ccc(Cl)cc13)CCCC2 | -35 | 8 | 37 | 22 | 40 | x | x
CC(C)(C)C(=O)Nc1ccc(-c2cn3ccsc3n2)cc1 | x | 29* | -7 | -6 | 25 | 49* | 33*
CCCNC(=O)c1ccc(COc2cccc3ccccc23)o1 | 0 | 3 | 0 | 9 | 8 | x | x
COc1ccc(Cl)cc1NC(=O)CCc1nc(-c2ccccc2F)no1 | -12 | 27* | 57 | 0 | 69* | 1 | -3
Cc1ccc(/C=C2/C(=O)c3ccc(C(=O)O)cc3C2=O)o1 | 3 | 22* | -1 | 30 | 2 | 46* | -32
CCOC(=O)N1N=C(c2ccc(OC)cc2)CC1(O)C(F)(F)F (centres undefined) | 12 | 22* | 20 | 1 | 29 | 39* | 26*
CCN(CC)S(=O)(=O)c1cccc(NC(=O)/C=C/c2cccc([N+](=O)[O-])c2)c1 | -19 | 4 | 5 | -11 | -1 | x | x
Cc1cc(C)n2nc(-c3ccco3)nc2n1 | 10 | -4 | 0 | -9 | 7 | x | x
CC(=O)N(\C=C/C=C/C=C1\Sc2ccccc2C1=O)c1ccccc1 | 6 | -2 | 7 | 14 | 11 | x | x
Cc1ccc(Nc2nc(-c3sc(C)nc3C)cs2)cc1 | -73 | -1 | 8 | -14 | 26 | x | x
COc1cccc(C(=O)Nc2nc3ccccc3[nH]2)c1 | 8 | 27* | -9 | 6 | -4 | 67* | 56*
COc1ccc(/C=C2\Oc3cc(OC(=O)N4CCOCC4)ccc3C2=O)cc1 | 4 | -1 | 6 | 1 | 2 | x | x
Cc1cccc(OCC(=O)Nc2ccc(C(=O)NCC(C)C)cc2)c1 | -2 | -1 | -8 | -4 | -10 | x | x
Clc1ccc(-c2cn3cc(Cl)ccc3n2)cc1 | x | 32* | 18 | 20 | 45 | 55* | 54*
COc1ccc(NC(=O)N2CCCC2C(=O)NCc2ccc(F)cc2)cc1 (centres undefined) | 0 | 2 | -8 | 6 | 29 | x | x
O=C(O)c1ccccc1C(=O)NC1CCCc2ccccc21 (centres undefined) | 12 | -3 | -11 | 2 | -29 | x | x

From PubChem BioAssay
